{"source": "ChEMBL document CHEMBL5149972", "about": "“Novel Antimalarial Tetrazoles and Amides Active against the Hemoglobin Degradation Pathway in Plasmodium falciparum” (J Med Chem, 2021)", "key": {"[1]": {"system": "Plasmodium falciparum", "assay": "Antiplasmodial activity against chloroquine resistant Plasmodium falciparum Dd2-Dd2 mutant replaced with recombinant Dd2 sequence at endogenous pfcrt Dd2 locus infected in human RBC assessed as parasite growth inhibition incubated for 72 hrs by SYBR Green dye based fluorescence assay", "type": "functional, organism-based", "details": "Erythrocyte", "how_it_was_run": "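Gene-edited Dd2 lines with the endogenous pfcrt locus replaced by zinc-finger nuclease editing. Concentration-response curves run with technical duplicates at each concentration; values are the average of two biological replicates, with std dev given where more replicates were collected.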"}, "[2]": {"system": "Plasmodium falciparum", "assay": "Antiplasmodial activity against lab-derived ELQ300 resistant Plasmodium falciparum Dd2-PfCytB mutant infected in human RBC assessed as parasite growth inhibition incubated for 72 hrs by SYBR Green dye based fluorescence assay", "type": "functional, organism-based", "details": "Erythrocyte"}, "[3]": {"system": "Plasmodium falciparum", "assay": "Antiplasmodial activity against lab-derived DSM265 resistant Plasmodium falciparum Dd2-PfDHODH mutant infected in human RBC assessed as parasite growth inhibition incubated for 72 hrs by SYBR Green dye based fluorescence assay", "type": "functional, organism-based", "details": "Erythrocyte"}, "[4]": {"system": "Plasmodium berghei", "assay": "Antiplasmodial activity against liver stage Plasmodium berghei ANKA expressing GFP-Luc-SMCO infected in human HepG2-A16-CD81EGFP cells assessed as reduction in liver-stage development of luciferase-expressing parasite by luciferase reporter gene based bioluminescence assay", "type": "functional, organism-based", "how_it_was_run": "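Pb-Luc (P. berghei ANKA-GFP-Luc-SMCON) sporozoites infect HepG2-A16-CD81EGFP cells in phenol red-free DMEM with 5% FBS, glutamine, penicillin/streptomycin; compounds scored for blocking liver-stage development by luciferase signal.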"}, "[5]": {"assay": "Kinetic solubility of compound in PBS at pH 2 by HPLC analysis", "type": "physicochemical", "details": "read-out: Kinetic_solubility"}, "[6]": {"system": "Plasmodium falciparum", "assay": "(§1) Antiplasmodial activity against Rac-N-(Pyridin-3-yl(1-(o-tolyl)-1H-tetrazol-5-yl)methyl)-N-(3-(trifluoromethyl)benzyl)Cyclopropanamine resistant Plasmodium falciparum 3D7 clone F2-H12 ring-stage parasite assessed as parasite growth inhibition incubated for 72 hrs by SYBR Green and MitoTracker Deep Red FM dye based flow cytometry", "type": "functional, organism-based", "how_it_was_run": "(§2)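 Clonal 3D7-A10 lines recovered after single-step selection; ring stages at 0.2% parasitemia, 1% hematocrit in RPMI-1640 with 0.5% Albumax. 72 h exposure to a 10-point 2-fold dilution series in duplicate with DMSO controls, final DMSO <0.5%. Survival read by flow cytometry, SYBR Green as nuclear stain and MitoTracker Deep Red FM as vital dye. EC₅₀ and EC₉₀ reported with fold shift relative to parental 3D7-A10.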"}, "[7]": {"system": "Plasmodium falciparum", "assay": "Antiplasmodial activity against lab-derived […] resistant Plasmodium falciparum Dd2-PfeEF2 mutant infected in human RBC assessed as parasite growth inhibition incubated for 72 hrs by SYBR Green dye based fluorescence assay", "type": "functional, organism-based", "details": "Erythrocyte"}, "[8]": {"system": "Plasmodium falciparum", "assay": "as §1, with “F2-A10” for “F2-H12”", "type": "functional, organism-based", "how_it_was_run": "as §2"}}, "data": [{"smiles": "Cc1ccccc1-n1nnnc1C(c1cccnc1)N(Cc1cccc(C(F)(F)F)c1)C1CC1", "note": "(racemic)", "values": [{"measurement": "EC50", "setting": "[1]", "result": 450, "unit": "nM"}, {"measurement": "EC50", "setting": "[2]", "result": 850, "unit": "nM"}, {"measurement": "EC50", "setting": "[3]", "result": 800, "unit": "nM"}, {"measurement": "EC50", "setting": "[4]", "result": 7300, "unit": "nM"}, {"measurement": "solubility kinetic", "setting": "[5]", "result": 12, "unit": "µg/mL"}, {"measurement": "EC50", "setting": "[6]; 3D7 clone F2-H12, 72 h", "result": 640, "unit": "nM"}, {"measurement": "EC90", "setting": "[6]; 3D7 clone F2-H12, time 72 hrs", "result": 1300, "unit": "nM"}, {"measurement": "EC50", "setting": "[7]", "result": 920, "unit": "nM"}, {"measurement": "EC50", "setting": "[8]; 3D7 clone F2-A10, 72 h", "result": 830, "unit": "nM"}, {"measurement": "EC90", "setting": "[8]; 3D7 clone F2-A10, time 72 hrs", "result": 1500, "unit": "nM"}]}]}
